# ABHD4 inh – inhibitors of mouse ABHD4; Q8VD66; purified mABHD4, FP-Rh probe fluorescence polarization; inhibition, % at 8.92 µM; 370,000 compounds, 0.54% hits; AID 720543;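 active = inhibition exceeding the mean over every tested compound plus 3 SD, cut at about 30% in these data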;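 also: 0% = plate median of compound wells and 100% = S159A mutant with DMSO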
# Target sequence (Q8VD66 whole entry, looked up): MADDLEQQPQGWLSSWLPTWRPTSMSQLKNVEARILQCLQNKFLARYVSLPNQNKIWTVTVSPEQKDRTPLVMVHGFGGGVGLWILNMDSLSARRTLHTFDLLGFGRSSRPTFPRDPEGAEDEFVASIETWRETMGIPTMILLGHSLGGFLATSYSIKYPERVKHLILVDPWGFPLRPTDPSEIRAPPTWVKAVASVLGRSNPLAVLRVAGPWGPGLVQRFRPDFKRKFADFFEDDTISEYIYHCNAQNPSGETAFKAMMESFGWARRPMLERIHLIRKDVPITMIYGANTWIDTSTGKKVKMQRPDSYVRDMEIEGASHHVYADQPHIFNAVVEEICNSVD
#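 Test system: mABHD4 protein; Read-out basis: % inhibition; Incubation: 45 min + 60 min at 25 °C; Repeats: single replicate; Technique: fluorescence polarization with parallel and perpendicular emission, 525/598 nm; Compound: 8.92 µM, single dose; Benchmarks: full inhibition S159A mutant plus DMSO, zero as sample-well median.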
# TCR-CD3 inh – human TCR-CD3 binding inhibition; inhibition, % at 9.4 µM; AID 651800; 360,000 compounds, 0.37% hits; TAMRA-labeled TCR probe fluorescence, biochemical;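 also: recombinant mutant TCR 2C K166C tagged with TAMRA read by polarization; 0% = receptor in buffer alone and 100% = receptor with positive control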
# SIAE primary – inhibitors of human sialic acid acetylesterase SIAE | Q9HAT2 | SIAE FP-Rh probe binding, fluorescence polarization | inhibition, % at 9.66 µM | 370,000 compounds, 0.69% hits;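 active = inhibition above a cutoff: mean of compounds within the control limits plus 3 SD of those, cut at about 17% in these data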;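 also: 0% = plate median of compound wells and 100% = probe without SIAE protein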
# HTRA1 inh – blocks human HTRA1 serine peptidase | AID 504803 | inhibition, % at 5.96 µM | 340,000 compounds, 0.5% hits | Q92743 | recombinant HTRA1, FP-rhodamine activity-based probe, fluorescence polarization; in the data active = inhibition above about 36%;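 also: 0% = enzyme with DMSO and 100% = wells lacking enzyme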
# PRMT1 FP inh – blocks human protein arginine methyltransferase 1 | Q99873 | 370,000 compounds, 1.3% hits | inhibition, % at 2.79 µM | recombinant PRMT1, activity-based probe fluorescence polarization;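 active = inhibition above about 21% made by adding two undisclosed values, limit read from the data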
# BSA TAMRA ctr – BSA probe counter-screen for TCR-CD3 inhibitors | shares compounds with TCR-CD3 inh | TAMRA-labeled BSA probe fluorescence counterscreen | inhibition, % at 9.4 µM | 1,200 compounds, 10% hits | AID 652035; in the data active = inhibition above about 23%;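 also: 0% = buffer low control and 100% = reference high control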
# TCR-CD3 conf – TCR-CD3 interaction inhibition, confirmation | TAMRA-labeled TCR probe fluorescence binding assay | shares compounds with TCR-CD3 inh | 1,200 compounds, 48% hits | inhibition, % at 9.4 µM
# PRMT1 confirm – confirmation of human PRMT1 inhibitors. shares compounds with PRMT1 FP inh. recombinant His-PRMT1, activity-based probe fluorescence polarization. inhibition, % at 2.79 µM. 3,300 compounds, 42% hits. AID 687036;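 active = mean inhibition across replicates above the hit cutoff derived for the earlier primary screen, cut at about 22% in these data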
# mABHD4 conf – ABHD4 (mouse) inhibition, FP confirmation. AID 720658. shares compounds with ABHD4 inh. inhibition, % at 8.92 µM. purified mABHD4, FP-Rh probe fluorescence polarization. 1,800 compounds, 55% hits;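 active = mean inhibition across replicates above the hit cutoff set in the primary screen, cut at about 30% in these data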;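 also: 0% = wild-type ABHD4 with DMSO and 100% = catalytically dead S159A mutant with DMSO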
# SIAE confirm – human SIAE inhibition, confirmation. inhibition, % at 9.66 µM. 2,300 compounds, 13% hits. SIAE FP-Rh activity-based probe, fluorescence polarization. AID 1117263. shares compounds with SIAE primary;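 active = mean inhibition of the replicates above the hit cutoff set in the primary screen, cut at about 17% in these data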;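 also: 0% = SIAE with DMSO and probe and 100% = probe without SIAE; inhibitors lower polarization as more probe stays unbound to SIAE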
# The depositor's hits bear a star; / = not tested or not shown. Only some compounds are listed: those with a hit (about 2.6% of all), similar ones and a draw of the others. Rule as the data show it, unless noted: active = inhibition above about 19%; inactive = the rest.
SMILES,ABHD4 inh,TCR-CD3 inh,SIAE primary,HTRA1 inh,PRMT1 FP inh,BSA TAMRA ctr,TCR-CD3 conf,PRMT1 confirm,others
CCOC(=O)C1(CCc2ccccc2)CCN(CC(O)CO)CC1 (stereo unspecified),-1,-5,-4,5,2,/,/,/,
C=CCn1c(O)c(C(C)=Nc2ccc(N(CC)CC)cc2)c(=O)[nH]c1=O,39*,2,2,7,19,/,/,/,mABHD4 conf=0
CCOC(=O)c1c(/N=C/c2c(O)n(-c3cccc(C)c3)c(=O)[nH]c2=O)sc2c1CCCC2,-2,-7,-3,4,8,/,/,/,
CC[n+]1c(/C=C/C=C/c2ccc(N(C)C)cc2)sc2ccccc21,-98,-53,-81,-43,-6,/,/,/,
Cn1c(O)c(C(=Nc2ccc(F)cc2)c2ccccc2Cl)c(=O)n(C)c1=O,2,3,9,-3,-1,/,/,/,
COC1C(C)OC(OC2CC(C)(O)Cc3cc4c(c(O)c32)C(=O)c2c(O)cc3c(c2C4=O)OC2OC3(C)C(O)C(N(C)C)C2O)C(OC)C1(C)OC (stereo unspecified),-6,80*,-9,5,124*,51*,40*,98*,
O=[N+]([O-])/C=C/c1c(Cl)cccc1Cl,14,-10,0,3,3,/,/,/,
CCOc1ccc(NC2=NCCCS2)cc1,6,2,-1,5,0,/,/,/,
O=C1NC(=O)N(CCC2=CCCCC2)C(=O)/C1=C\c1cccs1,-28,-19,-18,-1,31*,/,/,18,
O=C1CN(O)C(c2ccccc2)=c2cc(Cl)ccc2=N1,9,0,-5,-3,1,/,/,/,
CCOC(=O)CNC(=O)N1Cc2cc(Br)ccc2-n2nncc2C1,2,36*,2,/,-1,-2,4,/,
NP(=O)(OCCCCc1ccccc1)Oc1ccccc1Cl (stereo unspecified),-8,-2,43*,3,-1,/,/,/,SIAE confirm=38*
CN(C)[C@@H]1C(=O)C(C(N)=O)=C(O)[C@@]2(O)C(=O)C3=C(O)c4c(O)cccc4[C@@](C)(O)C3C[C@@H]12 (stereo partly specified),64*,23*,14,22,19,-5,-2,/,mABHD4 conf=9
O=c1[nH]c(=S)n(-c2ccc(Cl)cc2)c(O)c1C=Nc1ccc(N2CCOCC2)cc1,40*,5,-1,7,8,/,/,/,mABHD4 conf=29
Nc1c(Br)cc2c3c(cccc13)-c1ccccc1-2,55*,1,4,/,7,/,/,/,mABHD4 conf=57*
Cc1cccc(N=C2c3cc([N+](=O)[O-])ccc3-c3c2cc([N+](=O)[O-])cc3[N+](=O)[O-])c1,4,0,8,26,-1,/,/,/,
CC/C(=N\NC(=O)c1ccccc1)c1c(O)n(C2CCCCC2)c(=O)[nH]c1=O,0,20*,18*,1,13,-4,14,/,SIAE confirm=4
O=C(NC1CCCCC1)Oc1cc2oc(=O)sc2cc1Cl,31*,3,3,8,85*,/,/,/,mABHD4 conf=24
Cc1ccccc1N1CCN(C2CCCN(C(=O)Cc3c(C)noc3C)C2)CC1 (stereo unspecified),4,0,14,4,-1,/,/,/,
COC(=O)C1=C(c2ccc(F)cc2F)C[C@@H]2CC[C@H]1N2C(=O)NC1Cc2ccccc2C1,2,-5,-2,-7,4,/,/,/,
Cc1ccc(/C=C2\C(=O)NC(=S)N(c3ccccc3F)C2=O)s1,-212,45*,-97,-24,3,-31,-16,/,
O=C(N/N=C/c1c(O)n(-c2cccc3ccccc23)c(=O)[nH]c1=O)c1ccncc1,0,22*,-1,6,4,-6,10,/,
Cc1cc(C)c2c(ccc3cccc[n+]32)c1,0,1,4,/,-3,/,/,/,
